Experimental findings from ChEMBL document CHEMBL2429739, “Double-targeting using a TrkC ligand conjugated to dipyrrometheneboron difluoride (BODIPY) based photodynamic therapy (PDT) agent” (J Med Chem, 2013) are described below.

pIC50: −log10 of the molar value. Active and inactive are the calls of the source. The rule behind the calls is not given here. A value given as a limit tells only on which side of the number the result lay.

Usually pIC50 stands for −log10 of the IC50, conventionally taken in molar units.

In series [1] the test system is NIH3T3. Nature of the series: Cellular uptake in mouse NIH/3T3 cells expressing TrkC at 0.5 uM after 2 hrs by confocal microscopy. The conditions noted are these: nih3t3, 2 h. The class given is ADME, cell-based. The method, boiled down:
(§1)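 TrkC-transfected or wild-type NIH3T3 cells exposed to agent at 0.5 μM in supernatant for 2 h. Cells washed three times with PBS, then imaged live by confocal microscopy. Intracellular fluorescence intensity was quantified over 100 cells.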

Series [2] has as its system NIH3T3. As to the kind of experiment: Cytotoxicity against mouse NIH/3T3 cells expressing TrkC assessed as cell viability incubated for 2 hrs followed by 7.3 J/cm'2 halogen light irradiation measured after 24 hrs by MTT assay. The conditions noted are these: for pIC50: NIH3T3, light or radiation study. It counts as functional, cell-based. In outline:
(§2)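 Cells seeded overnight at about 10,000/well (NIH3T3-TrkC) or 7000/well (NIH3T3-WT, SY5Y). Agent applied at 0.02–2 μM final in protein-free PFHM-II medium (<0.001% DMSO) for 2 h. Cells washed and given fresh medium, then irradiated with >480 nm halogen light at 12.2 mW/cm2 (7.3 J/cm2, 10 min). After 24 h, MTT added for 3.5 h; OD read at 570 nm. % dead = 100 − (OD treated/OD control)×100; three runs.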

Series [3] concerns NIH3T3. Nature of the series: Cytotoxicity against mouse NIH/3T3 cells expressing TrkC assessed as cell viability incubated for 2 hrs followed by 7.3 J/cm'2 halogen light irradiation measured after 24 hrs by MTT assay in presence of 20 uM of IY-IY. It counts as functional, cell-based. In outline: (§3)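 NIH3T3-TrkC cells treated for 2 h with agent (0.02–2 μM) together with a constant 20 μM IY-IY or 3.5 nM NT-3 competitor. Cells washed, then irradiated at >480 nm, 12.2 mW/cm2, 7.3 J/cm2. After 24 h, viability read by MTT (OD 570 nm) and expressed as % dead cells; three runs.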
(In general: Formazan colour is commonly taken as a measure of viable cells.)

Series [4] concerns NIH3T3. Nature of the series: Cytotoxicity against mouse NIH/3T3 cells expressing TrkC assessed as cell viability incubated for 2 hrs followed by 7.3 J/cm'2 halogen light irradiation measured after 24 hrs by MTT assay in presence of 3.5 nM of NT3. The class given is functional, cell-based. In outline:
as §3

The next series deals with Mus musculus. As to the kind of experiment: Toxicity in mouse under dark condition at 100 mg/kg after 12 days. The class given is organism-based. Details: dose 100 mg/kg. The conditions noted are these: in vivo, 288 h.
The nature of series [5]: Cellular uptake in endoplasmic reticulum of mouse NIH/3T3 cells expressing TrkC at 1 uM after 12 hrs by confocal microscopy. The class given is ADME, cell-based. The conditions noted are these: nih3t3, 12 h. In outline: (§4)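 NIH3T3-TrkC cells (grown in DMEM/F12 with G418 and 10% newborn calf serum) incubated with agent at 1 μM for 12 h at 37 °C, then PBS-washed. Co-stained with LysoTracker Red 500 nM for 30 min at 37 °C, or with MitoTracker Deep Red / ER-Tracker Blue-White at 100 nm for 15 min. Washed again, then live cells imaged by multiphoton confocal Z-stacks in 0.5 μm steps.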

Series [6] in a line: Cellular uptake in mitochondria of mouse NIH/3T3 cells expressing TrkC at 1 uM after 12 hrs by confocal microscopy. It counts as ADME. The conditions noted are these: nih3t3, 12 h. The method, boiled down: as §4
The test system of series [7] is NIH3T3. Nature of the series: Cellular uptake in wild type mouse NIH/3T3 cells at 0.5 uM after 2 hrs by confocal microscopy. The class given is ADME, cell-based. The conditions noted are these: nih3t3, 2 h. The method, boiled down: as §1
Series [8] can be described thus: Cellular uptake in lysosome of mouse NIH/3T3 cells expressing TrkC at 1 uM after 12 hrs by confocal microscopy. It counts as ADME, cell-based. The conditions noted are these: nih3t3, 12 h. The method, boiled down:
as §4

Series [9] is described as follows: Cytotoxicity against human SH-SY5Y cells expressing TrkC assessed as cell viability after 2 hrs followed by 7.3 J/cm'2 halogen light irradiation measured after 24 hrs by MTT assay. It counts as functional, cell-based. The conditions noted are these: light or radiation study. The method, boiled down: as §2
The test system of series [10] is NIH3T3. Nature of the series: Cytotoxicity against wild type mouse NIH/3T3 cells assessed as cell viability after 2 hrs followed by 7.3 J/cm'2 halogen light irradiation measured after 24 hrs by MTT assay. The conditions noted are these: nih3t3, 24 h. It counts as cell-based. The method, boiled down: as §2
Series [11] has as its system NIH3T3. As to the kind of experiment: Dark cytotoxicity against mouse NIH/3T3 cells expressing TrkC assessed as cell viability by MTT assay. It counts as cell-based. In outline: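 NIH3T3-TrkC cells given the same 2 h agent treatment and wash as in the light assay, but kept without illumination. Viability measured by MTT; three runs.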

With `CC[C@H](C)[C@@H](C(=O)N1CCN(c2nc(NCCOCCOCCOCc3cn(CCCC4=C5C(C)=C(I)C(C)=[N+]5[B-](F)(F)n5c(C)c(I)c(C)c54)nn3)nc(N3CCN(C(=O)[C@H]([C@@H](C)CC)n4cc([C@@H](N)Cc5ccc(O)cc5)nn4)CC3)n2)CC1)n1cc([C@@H](N)Cc2ccc(O)cc2)nn1`, the Drug uptake result with NIH3T3 [1] is given as “Not Active”. Besides, the pIC50 with NIH3T3 [2] was less than 5.70.

As to `CC[C@H](C)[C@H](N)c1cn([C@@H](Cc2ccc(O)cc2)C(=O)N2CCN(c3nc(NCCOCCOCCOCc4cn(CCCC5=C6C(C)=C(I)C(C)=[N+]6[B-](F)(F)n6c(C)c(I)c(C)c65)nn4)nc(N4CCN(C(=O)[C@H](Cc5ccc(O)cc5)n5cc([C@@H](N)[C@@H](C)CC)nn5)CC4)n3)CC2)nn1`, the outcome in the series on NIH3T3 [3] and in the series with NIH3T3 [4] was Active. Also, the Activity entry in the series with Mus musculus is “Non-toxic”; in the series with NIH3T3 [10], “Active”; in the series with NIH3T3 [2], “Dose-dependent effect”; in the series on NIH3T3 [11], “Non-toxic”. For the same molecule, the Drug uptake entry in [5] is “Not Active”; in series [6] it was “Not Active”; with NIH3T3 [7] it was “Not Active”; in series [8], “Active”; in the series on NIH3T3 [1], “Active”. The negative logarithm of the IC50 (pIC50) in series [9] is 6.82; in the series with NIH3T3 [2], 6.46.
